Source: ChEMBL document CHEMBL3860041, “Synthesis, biological evaluation and molecular modeling study of some new methoxylated 2-benzylthio-quinazoline-4(3H)-ones as nonclassical antifolates” (Bioorg Med Chem Lett, 2016)

What was measured:
[1] = target: T1, Dihydrofolate reductase (Bos taurus, UniProt P00376); experiment: Inhibition of bovine liver DHFR preincubated for 2 mins followed by addition of FH2 as substrate and NADPH
T1 sequence (P00376 whole entry): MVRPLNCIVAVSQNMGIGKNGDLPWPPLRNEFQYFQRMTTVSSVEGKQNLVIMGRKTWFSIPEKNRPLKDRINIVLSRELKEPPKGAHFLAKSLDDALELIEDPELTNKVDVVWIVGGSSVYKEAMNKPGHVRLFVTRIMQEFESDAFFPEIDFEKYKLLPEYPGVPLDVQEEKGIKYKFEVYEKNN

[2] = Growth inhibition of human SR cells at 10 uM after 48 hrs by SRB assay relative to control; type: functional; conditions: read-out: GI
Outline: (§1)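 Primary screen across the full NCI 60 human tumour cell line panel, which covers nine tumour subpanels. A single dose of 10 μM was applied to each line, and growth was recorded for each cell line.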

[3] = Growth inhibition of human HOP62 cells at 10 uM after 48 hrs by SRB assay relative to control; type: functional; conditions: HOP-62, 48 h, read-out: GI
Outline: (§2)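 NCI 60-cell-line panel, nine tumor subpanels; compounds tested at a single dose of 10 μM in the primary screen.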

[4] = Growth inhibition of human HOP92 cells at 10 uM after 48 hrs by SRB assay relative to control; type: functional; conditions: HOP-92, 48 h, read-out: GI; outline: as §2
[5] = Growth inhibition of human NCI-H23 cells at 10 uM after 48 hrs by SRB assay relative to control; type: functional; conditions: NCI-H23, 48 h, read-out: GI; outline: as §2
[6] = Growth inhibition of human NCI-H522 cells at 10 uM after 48 hrs by SRB assay relative to control; type: functional; conditions: NCI-H522, 48 h, read-out: GI; outline: as §2
[7] = Growth inhibition of human KM12 cells at 10 uM after 48 hrs by SRB assay relative to control; type: functional; conditions: KM12, 48 h, read-out: GI; outline: as §2
[8] = Growth inhibition of human SW620 cells at 10 uM after 48 hrs by SRB assay relative to control; type: functional; conditions: SW-620, 48 h, read-out: GI; outline: as §1
[9] = Growth inhibition of human SF268 cells at 10 uM after 48 hrs by SRB assay relative to control; type: functional; conditions: SF-268, 48 h, read-out: GI; outline: as §2
[10] = Growth inhibition of human SF295 cells at 10 uM after 48 hrs by SRB assay relative to control; type: functional; conditions: SF-295, 48 h, read-out: GI; outline: as §2
[11] = Growth inhibition of human SNB75 cells at 10 uM after 48 hrs by SRB assay relative to control; type: functional; conditions: SNB-75, 48 h, read-out: GI; outline: as §1
[12] = Growth inhibition of human M14 cells at 10 uM after 48 hrs by SRB assay relative to control; type: functional; conditions: M14, 48 h, read-out: GI; outline: as §2
[13] = Growth inhibition of human UACC257 cells at 10 uM after 48 hrs by SRB assay relative to control; type: functional; conditions: UACC-257, 48 h, read-out: GI; outline: as §1
[14] = Growth inhibition of human NCI/ADR-RES cells at 10 uM after 48 hrs by SRB assay relative to control; type: functional; conditions: read-out: GI; outline: as §2
[15] = Growth inhibition of human SKOV3 cells at 10 uM after 48 hrs by SRB assay relative to control; type: functional; conditions: SK-OV-3, 48 h, read-out: GI; outline: as §1
[16] = Growth inhibition of human Caki1 cells at 10 uM after 48 hrs by SRB assay relative to control; type: functional; conditions: CAKI-1, 48 h, read-out: GI; outline: as §2
[17] = Growth inhibition of human RXF393 cells at 10 uM after 48 hrs by SRB assay relative to control; type: functional; conditions: RXF 393, 48 h, read-out: GI; outline: as §2
[18] = Growth inhibition of human PC3 cells at 10 uM after 48 hrs by SRB assay relative to control; type: functional; conditions: PC-3, 48 h, read-out: GI; outline: as §2
[19] = Growth inhibition of human MCF7 cells at 10 uM after 48 hrs by SRB assay relative to control; type: functional; conditions: MCF7, 48 h, read-out: GI; outline: as §2
[20] = Growth inhibition of human MDA-MB-231 cells at 10 uM after 48 hrs by SRB assay relative to control; type: functional; conditions: MDA-MB-231, 48 h, read-out: GI; outline: as §2
[21] = Growth inhibition of human BT549 cells at 10 uM after 48 hrs by SRB assay relative to control; type: functional; conditions: BT-549, 48 h, read-out: GI; outline: as §2
[22] = Growth inhibition of human MDA-MB-468 cells at 10 uM after 48 hrs by SRB assay relative to control; type: functional; conditions: MDA-MB-468, 48 h, read-out: GI; outline: as §2
[23] = tested on: Cancer cell lines; experiment: Potency index, ratio of 5-fluorouracil GI50 to compound GI50 for human breast cancer cells; type: functional
Outline: (§3)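 GI50 for each cell line came from NCI panel testing over a 5-log dose range, with 5-fluorouracil tested alongside as the reference drug. The index relates the 5-fluorouracil GI50 to the compound GI50 within each tumour subpanel.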

[24] = tested on: Cancer cell lines; experiment: Potency index, ratio of 5-fluorouracil GI50 to compound GI50 for human renal cancer cells; type: functional; outline: as §3
[25] = tested on: Cancer cell lines; experiment: Potency index, ratio of 5-fluorouracil GI50 to compound GI50 for human ovarian cancer cells; type: functional; outline: as §3
[26] = tested on: Melanoma cell; experiment: Potency index, ratio of 5-fluorouracil GI50 to compound GI50 for human melanoma cells; type: functional; outline: as §3
[27] = tested on: Cancer cell lines; experiment: Potency index, ratio of 5-fluorouracil GI50 to compound GI50 for human CNS cancer cells; type: functional; outline: as §3
[28] = tested on: Leukemia cell; experiment: Potency index, ratio of 5-fluorouracil GI50 to compound GI50 for human leukemia cells; type: functional; outline: as §3
[29] = Growth inhibition of human CNS cancer cells after 48 hrs by SRB assay; type: functional; conditions: Cancer cell lines
Outline: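 Five-log dose range against NCI tumor cell lines, monitoring GI50, TGI and LC50 for each cell line; MG-MID values derived across the panel; 5-fluorouracil positive control.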

[30] = Growth inhibition of human leukemia cells after 48 hrs by SRB assay; type: functional; conditions: Leukemia cell; for CC50: read-out: LC50 (the source's name)
Outline: (§4)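 Follow-up NCI panel testing over a 5-log dose range for each cell line. GI50, TGI and LC50 were monitored, with 5-fluorouracil run as the positive control. Values are grouped by tumour subpanel.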

[31] = Growth inhibition of human ovarian cancer cells after 48 hrs by SRB assay; type: functional; conditions: Cancer cell lines; outline: as §4
[32] = Growth inhibition of human renal cancer cells after 48 hrs by SRB assay; type: functional; conditions: Cancer cell lines; outline: as §4
[33] = Growth inhibition of human HL-60(TB) cells at 10 uM after 48 hrs by SRB assay relative to control; type: functional; conditions: HL-60, 48 h, read-out: GI
Outline: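 NCI disease-oriented human tumour cell line screen: primary single-dose assay at 10 μM across the full 60-cell-line panel spanning nine tumour subpanels.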

[34] = Growth inhibition of human OVCAR3 cells at 10 uM after 48 hrs by SRB assay relative to control; type: functional; conditions: OVCAR-3, 48 h, read-out: GI; outline: as §2
[35] = Growth inhibition of human A498 cells at 10 uM after 48 hrs by SRB assay relative to control; type: functional; conditions: A498, 48 h, read-out: GI; outline: as §2

COc1ccc(-n2c(SCc3cc(OC)c(OC)c(OC)c3)nc3ccc(C)cc3c2=O)c(OC)c1
IC50 [1]: 3 µM
inhibition of growth at 10 µM [2]: 92.3%
inhibition of growth at 10 µM [3]: 52.6%
inhibition of growth at 10 µM [4]: 77.3%
inhibition of growth at 10 µM [5]: 82.2%
inhibition of growth at 10 µM [6]: < 10%
inhibition of growth at 10 µM [7]: 81.9%
inhibition of growth at 10 µM [8]: 27.9%
inhibition of growth at 10 µM [9]: 55.9%
inhibition of growth at 10 µM [10]: 93.7%
inhibition of growth at 10 µM [11]: 70.4%
inhibition of growth at 10 µM [12]: 88.8%
inhibition of growth at 10 µM [13]: < 10%
inhibition of growth at 10 µM [14]: 98.6%
inhibition of growth at 10 µM [15]: 54.7%
inhibition of growth at 10 µM [16]: 86.7%
inhibition of growth at 10 µM [17]: 80.4%
inhibition of growth at 10 µM [18]: 91.3%
inhibition of growth at 10 µM [19]: 84.6%
inhibition of growth at 10 µM [20]: 55.2%
inhibition of growth at 10 µM [21]: 67.9%
inhibition of growth at 10 µM [22]: 83%
RatioGI50 [23]: 2 - 10
RatioGI50 [24]: 2 - 10
RatioGI50 [25]: 2 - 10
RatioGI50 [26]: 2 - 10
RatioGI50 [27]: 2 - 10
RatioGI50 [28]: 2 - 10
GI50 [29]: 9.6 µM
LC50 (lethal concentration, 50% net cell kill) [29]: > 100 µM
TGI [29]: 84.6 µM
GI50 [30]: 2.5 µM
TGI [30]: 56.2 µM
CC50 [30]: > 100 µM
GI50 [31]: 5.1 µM
LC50 (50% lethal concentration) [31]: > 100 µM
TGI [31]: 86.7 µM
GI50 [32]: 15.4 µM
LC50 [32]: > 100 µM
TGI [32]: 92.5 µM

COc1cc(CSc2nc3ccc(Cl)cc3c(=O)n2-c2ccccc2)cc(OC)c1OC
IC50 [1]: 0.8 µM
inhibition of growth at 10 µM [33]: < 10%
inhibition of growth at 10 µM [2]: 54.4%
inhibition of growth at 10 µM [3]: 28%
inhibition of growth at 10 µM [4]: 11.1%
inhibition of growth at 10 µM [5]: 21%
inhibition of growth at 10 µM [6]: 61.6%
inhibition of growth at 10 µM [7]: 50.2%
inhibition of growth at 10 µM [8]: 20.3%
inhibition of growth at 10 µM [9]: 22.3%
inhibition of growth at 10 µM [10]: 15.8%
inhibition of growth at 10 µM [11]: 24.3%
inhibition of growth at 10 µM [12]: < 10%
inhibition of growth at 10 µM [13]: 10.3%
inhibition of growth at 10 µM [34]: 22.2%
inhibition of growth at 10 µM [14]: 24.5%
inhibition of growth at 10 µM [15]: < 10%
inhibition of growth at 10 µM [35]: 18.3%
inhibition of growth at 10 µM [16]: 26.1%
inhibition of growth at 10 µM [17]: 31.1%
inhibition of growth at 10 µM [18]: 26.8%
inhibition of growth at 10 µM [19]: 23.1%
inhibition of growth at 10 µM [20]: 37%
inhibition of growth at 10 µM [21]: < 10%
inhibition of growth at 10 µM [22]: 42.7%

COc1ccccc1-n1c(SCc2cc(OC)c(OC)c(OC)c2)nc2ccc(Cl)cc2c1=O
IC50 [1]: 0.1 µM
inhibition of growth at 10 µM [2]: 84%
inhibition of growth at 10 µM [3]: 48.2%
inhibition of growth at 10 µM [4]: 57.1%
inhibition of growth at 10 µM [5]: 63.9%
inhibition of growth at 10 µM [6]: < 10%
inhibition of growth at 10 µM [7]: 83.6%
inhibition of growth at 10 µM [8]: 83.2%
inhibition of growth at 10 µM [9]: 58.4%
inhibition of growth at 10 µM [10]: 68.2%
inhibition of growth at 10 µM [12]: 84.1%
inhibition of growth at 10 µM [13]: < 10%
inhibition of growth at 10 µM [34]: 99.5%
inhibition of growth at 10 µM [14]: 79.8%
inhibition of growth at 10 µM [15]: 40.6%
inhibition of growth at 10 µM [35]: 95%
inhibition of growth at 10 µM [16]: 57.4%
inhibition of growth at 10 µM [17]: 38.5%
inhibition of growth at 10 µM [18]: 80.4%
inhibition of growth at 10 µM [19]: 84.4%
inhibition of growth at 10 µM [20]: 44.3%
inhibition of growth at 10 µM [21]: 60.5%
inhibition of growth at 10 µM [22]: 84.4%
RatioGI50 [23]: 2 - 10
RatioGI50 [24]: 2 - 10
RatioGI50 [25]: 2 - 10
RatioGI50 [26]: 2 - 10
RatioGI50 [27]: 2 - 10
RatioGI50 [28]: 2 - 10
GI50 [29]: 7.9 µM
LC50 (lethal concentration, 50% net cell kill) [29]: > 100 µM
TGI [29]: 63.1 µM
GI50 [30]: 2.4 µM
TGI [30]: 86.5 µM
CC50 [30]: > 100 µM
GI50 [31]: 6.7 µM
LC50 (50% lethal concentration) [31]: > 100 µM
TGI [31]: 87.9 µM
GI50 [32]: 10.6 µM
LC50 [32]: > 100 µM
TGI [32]: 93.5 µM
